Data as given in ChEMBL document CHEMBL1145189, “Synthesis and evaluation of S-acyl-2-thioethyl esters of modified nucleoside 5'-monophosphates as inhibitors of hepatitis C virus RNA replication” (J Med Chem, 2005).
Where “and” joins values, the source holds several entries; their conditions need not be identical. Equal entries are not always repeated.

How the values were obtained:
[1] = Effective concentration against hepatitis C virus RNA replication in a subgenomic bicistronic replicon in HBI10A cells; assay type: functional, cell-based; conditions: Homo sapiens
Summary of the method: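 Stable Huh-7-derived HBI10A hepatoma line carrying a subgenomic bicistronic HCV replicon. Compound incubated with cells for 24 h. Relative replicon RNA then quantified by in situ ribonuclease protection assay.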

[2] = Cytotoxic concentration of compound in human HBI10A cells infected with hepatitis C virus in MTS assay; assay type: functional
Summary of the method: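 MTS cytotoxicity run on samples parallel to the replicon assay, at the same time (24 h compound exposure). Cells plated at 2.0 × 10⁴/well and compound added next day at 2× in medium. Incubation at 37 °C, 5% CO₂. MTS reagent added for 1 h, then absorbance read at 490 nm.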

[3] = Average intracellular Metabolism was measured in human HBI10A cells after 23 hr of incubation; assay type: functional
Summary of the method: (§1)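 Radiolabeled 5-[³H] compound at 2 µM incubated with Huh-7 (passage 27) or HBI10A (passage 15) cells for 3 or 23 h. Cells extracted and analysed by ion pair reverse-phase HPLC. Triphosphate reported as pmol/million cells, with major metabolic byproducts noted. Averages of at least three separate experiments.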

[4] = system: Huh-7; assay: Average intracellular Metabolism was measured in human Huh-7 cells after 3 h of incubation; assay type: functional; summary of the method: as §1
[5] = Average intracellular Metabolism was measured in human HBI10A cells after 3 h of incubation; assay type: functional; summary of the method: as §1
[6] = system: Huh-7; assay: Average intracellular Metabolism was measured in human Huh-7 cells after 23 hr of incubation; assay type: functional; summary of the method: as §1
[7] = system: CHO; assay: Effect of compound (550 uM) on growth of CHO cells measured as population doublings from the beginning of the experiment as percent of controls after 20 hr of treatment (harvested at 20h of treatment); assay type: functional, Cricetulus griseus
Summary of the method: (§2)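 Exponentially growing CHO (clone WBL) monolayers treated for 20 h without S-9. DMSO stock diluted 100-fold into medium, giving 1% v/v DMSO as vehicle control. Cultures harvested at 20, 30 or 42 h after dosing. Growth expressed as population doublings from start of experiment as a percentage of controls.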

[8] = system: CHO; assay: Effect of compound (550 uM) on growth of CHO cells measured as population doublings from the beginning of the experiment as percent of controls after 20 hr of treatment (harvested at 30h of treatment); assay type: functional, Cricetulus griseus; summary of the method: as §2
[9] = system: CHO; assay: Effect of compound (550 uM) on growth of CHO cells measured as population doublings from the beginning of the experiment as percent of controls after 20 hr of treatment (harvested at 42h of treatment); assay type: functional, Cricetulus griseus; summary of the method: as §2
[10] = system: CHO; assay: Effect of compound (700 uM) on growth of CHO cells measured as population doublings from the beginning of the experiment as percent of controls after 20 hr of treatment (harvested at 20h of treatment); assay type: functional, Cricetulus griseus; summary of the method: as §2
[11] = system: CHO; assay: Effect of compound (700 uM) on growth of CHO cells measured as population doublings from the beginning of the experiment as percent of controls after 20 h of treatment (harvested at 30h of treatment); assay type: functional, Cricetulus griseus; summary of the method: as §2
[12] = system: CHO; assay: Effect of compound (700 uM) on growth of CHO cells measured as population doublings from the beginning of the experiment as percent of controls after 20 hr of treatment (harvested at 42h of treatment); assay type: functional, Cricetulus griseus; summary of the method: as §2
[13] = system: CHO; assay: Effect of compound (800 uM) on growth of CHO cells measured as population doublings from the beginning of the experiment as percent of controls after 20 hr of treatment (harvested at 20h of treatment); assay type: functional, Cricetulus griseus; summary of the method: as §2
[14] = system: CHO; assay: Effect of compound (800 uM) on growth of CHO cells measured as population doublings from the beginning of the experiment as percent of controls after 20 hr of treatment (harvested at 30h of treatment); assay type: functional, Cricetulus griseus; summary of the method: as §2
[15] = system: CHO; assay: Effect of compound (800 uM) on growth of CHO cells measured as population doublings from the beginning of the experiment as percent of controls after 20 hr of treatment (harvested at 42h of treatment); assay type: functional, Cricetulus griseus; summary of the method: as §2
[16] = system: CHO; assay: Effect of compound (600 uM) on growth of CHO cells measured as population doublings from the beginning of the experiment as percent of controls after 20 hr of treatment (harvested at 20h of treatment); assay type: functional, Cricetulus griseus; summary of the method: as §2
[17] = system: CHO; assay: Effect of compound (600 uM) on growth of CHO cells measured as population doublings from the beginning of the experiment as percent of controls after 20 hr of treatment (harvested at 30h of treatment); assay type: functional, Cricetulus griseus; summary of the method: as §2
[18] = system: CHO; assay: Effect of compound (600 uM) on growth of CHO cells measured as population doublings from the beginning of the experiment as percent of controls after 20 hr of treatment (harvested at 42h of treatment); assay type: functional, Cricetulus griseus; summary of the method: as §2
[19] = system: CHO; assay: Effect of compound (650 uM) on growth of CHO cells measured as population doublings from the beginning of the experiment as percent of controls after 20 hr of treatment (harvested at 20h of treatment); assay type: functional, Cricetulus griseus; summary of the method: as §2
[20] = system: CHO; assay: Effect of compound (650 uM) on growth of CHO cells measured as population doublings from the beginning of the experiment as percent of controls after 20 hr of treatment (harvested at 30h of treatment); assay type: functional, Cricetulus griseus; summary of the method: as §2
[21] = system: CHO; assay: Effect of compound (650 uM) on growth of CHO cells measured as population doublings from the beginning of the experiment as percent of controls after 20 hr of treatment (harvested at 42h of treatment); assay type: functional, Cricetulus griseus; summary of the method: as §2
[22] = system: CHO; assay: Percent of CHO cells with chromosomal aberrations were determined at 550 uM compound after 20 hr of treatment (harvested at 20h of treatment); assay type: functional, Cricetulus griseus
Summary of the method: (§3)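 CHO (clone WBL) monolayers treated for 20 h without S-9, with DMSO stock diluted 100-fold into medium. Harvest at 20, 30 or 42 h after dosing; colcemid added 1–2 h before harvest for metaphase arrest. Cells fixed, and 200 cells scored per point for % aberrant cells. Points not scored where toxicity prevented it. Comparison against concurrent controls.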

[23] = system: CHO; assay: Percent of CHO cells with chromosomal aberrations were determined at 550 uM compound after 20 hr of treatment (harvested at 30h of treatment); assay type: functional, Cricetulus griseus; summary of the method: as §3
[24] = system: CHO; assay: Percent of CHO cells with chromosomal aberrations were determined at 600 uM compound after 20 hr of treatment (harvested at 20h of treatment); assay type: functional, Cricetulus griseus; summary of the method: as §3
[25] = system: CHO; assay: Percent of CHO cells with chromosomal aberrations were determined at 600 uM compound after 20 hr of treatment (harvested at 30h of treatment); assay type: functional, Cricetulus griseus; summary of the method: as §3
[26] = system: CHO; assay: Percent of CHO cells with chromosomal aberrations were determined at 600 uM compound after 20 hr of treatment (harvested at 42h of treatment); assay type: functional, Cricetulus griseus; summary of the method: as §3
[27] = system: CHO; assay: Percent of CHO cells with chromosomal aberrations were determined at 650 uM compound after 20 hr of treatment (harvested at 30h of treatment); assay type: functional, Cricetulus griseus; summary of the method: as §3
[28] = system: CHO; assay: Percent of CHO cells with chromosomal aberrations were determined at 700 uM compound after 20 hr of treatment (harvested at 42h of treatment); assay type: functional, Cricetulus griseus; summary of the method: as §3
[29] = system: CHO; assay: Percent of CHO cells with chromosomal aberrations were determined at 650 uM compound after 20 hr of treatment (harvested at 20h of treatment); Not scored because of toxicity; assay type: functional, cell-based; conditions: Cricetulus griseus; summary of the method: as §3
[30] = system: CHO; assay: Percent of CHO cells with chromosomal aberrations were determined at 700 uM compound after 20 hr of treatment (harvested at 20h of treatment); Not scored because of toxicity; assay type: functional, cell-based; conditions: Cricetulus griseus; summary of the method: as §3
[31] = system: CHO; assay: Percent of CHO cells with chromosomal aberrations were determined at 700 uM compound after 20 h of treatment (harvested at 30h of treatment); Not scored because of toxicity; assay type: functional, cell-based; conditions: Cricetulus griseus; summary of the method: as §3
[32] = system: CHO; assay: Percent of CHO cells with chromosomal aberrations were determined at 800 uM compound after 20 hr of treatment (harvested at 20h of treatment); Not scored because of toxicity; assay type: functional, cell-based; conditions: Cricetulus griseus; summary of the method: as §3
[33] = system: CHO; assay: Percent of CHO cells with chromosomal aberrations were determined at 800 uM compound after 20 hr of treatment (harvested at 30h of treatment); Not scored because of toxicity; assay type: functional, cell-based; conditions: Cricetulus griseus; summary of the method: as §3
[34] = system: CHO; assay: Percent of CHO cells with chromosomal aberrations were determined at 800 uM compound after 20 hr of treatment (harvested at 42h of treatment); Not scored because of toxicity; assay type: functional, cell-based; conditions: Cricetulus griseus; summary of the method: as §3
[35] = Inhibitory concentration against hepatitis C virus NS5B-mediated RNA synthesis in HBI10A cells; assay type: functional, cell-based; conditions: Homo sapiens

Compound: CC(C)(C)C(=O)SCCOP(=O)(OCCSC(=O)C(C)(C)C)OC[C@@H]1C[C@@H](O)[C@H](n2ccc(N)nc2=O)O1
- EC50 [1]: 1.4 µM
- CC50 [2]: > 100 µM

Compound: CO[C@@H]1[C@H](O)[C@@H](COP(=O)(OCCSC(=O)C(C)(C)C)OCCSC(=O)C(C)(C)C)O[C@H]1n1ccc(N)nc1=O
- EC50 [1]: 3 µM
- Activity [3]: 5.8 pmol/million cells
- Activity [4]: 7.02 pmol/million cells
- Activity [5]: 15.9 pmol/million cells
- Activity [6]: 1.88 pmol/million cells
- Growth [7]: 59%
- Growth [8]: 82%
- Growth [9]: 95%
- Growth [10]: 21%
- Growth [11]: 6%
- Growth [12]: 47%
- Growth [13]: 6%
- Growth [14]: 0%
- Growth [15]: 0%
- CC50 [2]: > 100 µM
- Growth [16]: 51%
- Growth [17]: 57%
- Growth [18]: 88%
- Growth [19]: 27%
- Growth [20]: 46%
- Growth [21]: 90%
- Aberrant cells [22]: 0%
- Aberrant cells [23]: 3.5%
- Aberrant cells [24]: 2%
- Aberrant cells [25]: 1.5%
- Aberrant cells [26]: 1.5%
- Aberrant cells [27]: 4.5% and 3%
- Aberrant cells [28]: 3.5%
- Aberrant cells [29]: Not scored
- Aberrant cells [30]: Not scored
- Aberrant cells [31]: Not scored
- Aberrant cells [32]: Not scored
- Aberrant cells [33]: Not scored
- Aberrant cells [34]: Not scored

Compound: CC(C)(C)C(=O)SCCOP(=O)(OCCSC(=O)C(C)(C)C)OC[C@@H]1C[C@@H](O)[C@H](n2ccc3c(O)nc(N)nc32)O1
- EC50 [1]: 7.2 µM
- CC50 [2]: > 50 µM

Compound: CC(C)(C)C(=O)SCCOP(=O)(OCCSC(=O)C(C)(C)C)OC[C@@H]1C[C@@H](O)[C@H](n2cnc3c(O)nc(N)nc32)O1
- EC50 [1]: 23 µM
- CC50 [2]: > 50 µM

Compound: CO[C@@H]1[C@H](O)[C@@H](CO)O[C@H]1n1ccc(N)nc1=O
- IC50 [35]: 3.8 µM
- EC50 [1]: 21 µM
- Activity [3]: 0.18 pmol/million cells
- Activity [4]: 0.17 pmol/million cells
- Activity [5]: 0.05 pmol/million cells
- Activity [6]: 0.61 pmol/million cells
- CC50 [2]: > 100 µM

Compound: CO[C@@H]1[C@H](O)[C@@H](CO)O[C@H]1n1cnc2c(O)nc(N)nc21
- IC50 [35]: 1.2 µM
- EC50 [1]: > 50 µM

Compound: CO[C@@H]1[C@H](O)[C@@H](COP(=O)(OCCSC(=O)C(C)(C)C)OCCSC(=O)C(C)(C)C)O[C@H]1n1cnc2c(O)nc(N)nc21
- EC50 [1]: > 50 µM
- CC50 [2]: > 50 µM
